Assays:
Conditions in all cases: stereoisomer not certain
OR5AC2 (Homo sapiens) = molecular target: T1, OR5AC2 (Homo sapiens) (UniProt Q9NZP5)
T1 sequence (whole entry): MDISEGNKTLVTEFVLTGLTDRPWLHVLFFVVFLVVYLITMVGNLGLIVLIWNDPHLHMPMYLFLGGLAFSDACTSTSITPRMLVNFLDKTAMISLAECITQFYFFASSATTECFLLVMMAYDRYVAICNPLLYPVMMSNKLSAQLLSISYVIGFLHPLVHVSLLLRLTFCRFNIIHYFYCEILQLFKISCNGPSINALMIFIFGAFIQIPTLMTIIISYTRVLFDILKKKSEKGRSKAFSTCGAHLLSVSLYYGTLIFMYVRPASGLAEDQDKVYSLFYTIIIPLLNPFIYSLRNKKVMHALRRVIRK
How it was run: (§1)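 Assay methods differ from source to source, frequently being transient luciferase assays in mammalian cell lines. For each receptor–molecule pair, the label responsive (active) applies when the original authors judged the measured signal statistically different from baseline, and non-responsive (inactive) applies otherwise.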

OR52N4 (Homo sapiens) = molecular target: T2, OR52N4 (Homo sapiens) (UniProt Q8NGI2)
T2 sequence (whole entry): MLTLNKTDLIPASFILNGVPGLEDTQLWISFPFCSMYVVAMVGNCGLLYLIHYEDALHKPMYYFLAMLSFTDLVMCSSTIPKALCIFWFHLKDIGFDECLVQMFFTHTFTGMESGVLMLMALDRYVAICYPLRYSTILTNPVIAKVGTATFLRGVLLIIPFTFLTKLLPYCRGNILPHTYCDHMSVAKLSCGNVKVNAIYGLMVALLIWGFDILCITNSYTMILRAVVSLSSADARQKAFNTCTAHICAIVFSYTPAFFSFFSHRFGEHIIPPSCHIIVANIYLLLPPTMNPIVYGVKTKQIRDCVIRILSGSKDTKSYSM
How it was run: as §1

OR52N5 (Homo sapiens) = molecular target: T3, OR52N5 (Homo sapiens) (UniProt Q8NH56)
T3 sequence (whole entry): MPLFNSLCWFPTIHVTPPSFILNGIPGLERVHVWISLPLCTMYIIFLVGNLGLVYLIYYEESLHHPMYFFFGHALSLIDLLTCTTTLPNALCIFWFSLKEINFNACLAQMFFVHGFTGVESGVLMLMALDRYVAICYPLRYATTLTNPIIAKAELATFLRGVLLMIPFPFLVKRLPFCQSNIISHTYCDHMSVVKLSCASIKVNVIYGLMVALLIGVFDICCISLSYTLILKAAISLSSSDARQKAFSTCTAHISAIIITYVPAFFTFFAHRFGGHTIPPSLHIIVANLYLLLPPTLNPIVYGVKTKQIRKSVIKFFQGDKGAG
How it was run: as §1

OR52R1 (Homo sapiens) = molecular target: T4, OR52R1 (Homo sapiens) (UniProt Q8NGF1)
T4 sequence (whole entry): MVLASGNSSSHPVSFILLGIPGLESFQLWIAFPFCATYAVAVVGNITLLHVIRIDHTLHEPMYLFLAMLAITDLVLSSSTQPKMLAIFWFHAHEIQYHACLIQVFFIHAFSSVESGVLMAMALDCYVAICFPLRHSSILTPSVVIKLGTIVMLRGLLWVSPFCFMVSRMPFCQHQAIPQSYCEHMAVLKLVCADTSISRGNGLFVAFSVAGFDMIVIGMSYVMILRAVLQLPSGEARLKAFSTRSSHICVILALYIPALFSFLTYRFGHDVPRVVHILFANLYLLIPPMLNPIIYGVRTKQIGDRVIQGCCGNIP
How it was run: as §1

OR52W1 (Homo sapiens) = molecular target: T5, OR52W1 (Homo sapiens) (UniProt Q6IF63)
T5 sequence (whole entry): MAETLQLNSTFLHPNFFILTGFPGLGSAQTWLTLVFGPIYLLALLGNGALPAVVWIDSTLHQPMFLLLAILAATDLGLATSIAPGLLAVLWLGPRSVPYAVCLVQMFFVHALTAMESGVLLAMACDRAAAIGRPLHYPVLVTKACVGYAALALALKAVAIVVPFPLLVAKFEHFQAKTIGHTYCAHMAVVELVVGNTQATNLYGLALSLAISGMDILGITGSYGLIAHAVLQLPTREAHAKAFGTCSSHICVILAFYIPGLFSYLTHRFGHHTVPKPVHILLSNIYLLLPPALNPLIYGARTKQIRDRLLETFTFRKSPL
How it was run: as §1

OR56A1 (Homo sapiens) = molecular target: T6, OR56A1 (Homo sapiens) (UniProt Q8NGH5)
T6 sequence (whole entry): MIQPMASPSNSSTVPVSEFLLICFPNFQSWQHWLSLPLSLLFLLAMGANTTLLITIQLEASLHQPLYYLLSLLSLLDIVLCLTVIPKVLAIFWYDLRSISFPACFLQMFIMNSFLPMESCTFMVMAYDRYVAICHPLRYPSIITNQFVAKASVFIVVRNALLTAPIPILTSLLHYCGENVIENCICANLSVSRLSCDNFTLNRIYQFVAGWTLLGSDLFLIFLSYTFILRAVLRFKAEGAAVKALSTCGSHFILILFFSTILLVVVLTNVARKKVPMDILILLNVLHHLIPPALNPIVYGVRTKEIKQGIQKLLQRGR
How it was run: as §1

OR56A3 (Homo sapiens) = molecular target: T7, OR56A3 (Homo sapiens) (UniProt Q8NH54)
T7 sequence (whole entry): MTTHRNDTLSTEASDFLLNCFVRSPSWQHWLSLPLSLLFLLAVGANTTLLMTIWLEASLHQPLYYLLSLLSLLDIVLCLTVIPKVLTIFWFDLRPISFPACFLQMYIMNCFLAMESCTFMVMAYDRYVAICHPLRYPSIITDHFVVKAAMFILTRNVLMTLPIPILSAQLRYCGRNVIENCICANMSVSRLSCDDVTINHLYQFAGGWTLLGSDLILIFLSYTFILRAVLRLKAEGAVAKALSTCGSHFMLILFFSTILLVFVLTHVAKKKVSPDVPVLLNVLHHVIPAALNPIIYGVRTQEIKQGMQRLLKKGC
How it was run: as §1

OR56A4 (Homo sapiens) = molecular target: T8, OR56A4 (Homo sapiens) (UniProt Q8NGH8)
T8 sequence (whole entry): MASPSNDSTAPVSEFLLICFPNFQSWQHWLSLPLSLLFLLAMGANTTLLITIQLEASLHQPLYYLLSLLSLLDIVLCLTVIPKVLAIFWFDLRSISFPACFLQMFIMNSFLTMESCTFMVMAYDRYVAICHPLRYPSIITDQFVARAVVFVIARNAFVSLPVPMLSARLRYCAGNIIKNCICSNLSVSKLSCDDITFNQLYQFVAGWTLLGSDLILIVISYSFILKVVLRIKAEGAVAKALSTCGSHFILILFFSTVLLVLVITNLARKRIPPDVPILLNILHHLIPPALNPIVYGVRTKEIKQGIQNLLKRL
How it was run: as §1

OR56A5 (Homo sapiens) = molecular target: T9, OR56A5 (Homo sapiens) (UniProt P0C7T3)
T9 sequence (whole entry): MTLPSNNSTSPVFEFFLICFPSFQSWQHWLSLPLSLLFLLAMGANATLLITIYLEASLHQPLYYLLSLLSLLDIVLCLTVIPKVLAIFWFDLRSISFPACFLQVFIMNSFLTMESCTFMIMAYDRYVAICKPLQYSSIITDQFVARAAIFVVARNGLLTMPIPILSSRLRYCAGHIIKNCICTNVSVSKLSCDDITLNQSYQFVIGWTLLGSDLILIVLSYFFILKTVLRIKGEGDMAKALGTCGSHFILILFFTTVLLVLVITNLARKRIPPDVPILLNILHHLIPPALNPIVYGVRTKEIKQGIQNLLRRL
How it was run: as §1

OR56B1 (Homo sapiens) = molecular target: T10, OR56B1 (Homo sapiens) (UniProt Q8NGI3)
T10 sequence (whole entry): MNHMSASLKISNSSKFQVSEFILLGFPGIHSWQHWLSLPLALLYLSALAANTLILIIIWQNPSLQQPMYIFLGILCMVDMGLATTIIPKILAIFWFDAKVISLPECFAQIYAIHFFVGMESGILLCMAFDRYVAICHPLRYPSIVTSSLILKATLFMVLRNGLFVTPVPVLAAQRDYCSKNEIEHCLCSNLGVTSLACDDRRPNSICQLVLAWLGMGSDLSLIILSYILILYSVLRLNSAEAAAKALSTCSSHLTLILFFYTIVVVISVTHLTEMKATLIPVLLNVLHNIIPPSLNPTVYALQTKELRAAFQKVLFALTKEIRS
How it was run: as §1

OR56B4 (Homo sapiens) = molecular target: T11, OR56B4 (Homo sapiens) (UniProt Q8NH76)
T11 sequence (whole entry): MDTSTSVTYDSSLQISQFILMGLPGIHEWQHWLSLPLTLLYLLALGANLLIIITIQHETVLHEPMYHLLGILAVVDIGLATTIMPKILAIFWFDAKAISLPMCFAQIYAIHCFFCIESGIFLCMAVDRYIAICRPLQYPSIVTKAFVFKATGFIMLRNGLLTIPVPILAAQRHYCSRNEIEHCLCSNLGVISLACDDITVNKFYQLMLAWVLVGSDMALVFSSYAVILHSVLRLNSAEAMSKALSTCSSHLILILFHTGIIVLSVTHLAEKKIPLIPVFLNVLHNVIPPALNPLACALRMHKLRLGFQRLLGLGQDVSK
How it was run: as §1

OR5A1 (Homo sapiens) = molecular target: T12, OR5A1 (Homo sapiens) (UniProt Q8NGJ0)
T12 sequence (whole entry): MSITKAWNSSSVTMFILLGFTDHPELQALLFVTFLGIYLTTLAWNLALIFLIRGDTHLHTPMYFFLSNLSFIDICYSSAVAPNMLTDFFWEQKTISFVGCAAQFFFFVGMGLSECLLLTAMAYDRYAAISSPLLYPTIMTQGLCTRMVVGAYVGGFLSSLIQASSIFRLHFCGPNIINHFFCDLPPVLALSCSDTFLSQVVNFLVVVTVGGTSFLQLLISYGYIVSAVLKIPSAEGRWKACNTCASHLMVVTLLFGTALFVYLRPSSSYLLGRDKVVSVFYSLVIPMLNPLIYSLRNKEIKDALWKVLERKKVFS
How it was run: as §1

OR5A2 (Homo sapiens) = molecular target: T13, OR5A2 (Homo sapiens) (UniProt Q8NGI9)
T13 sequence (whole entry): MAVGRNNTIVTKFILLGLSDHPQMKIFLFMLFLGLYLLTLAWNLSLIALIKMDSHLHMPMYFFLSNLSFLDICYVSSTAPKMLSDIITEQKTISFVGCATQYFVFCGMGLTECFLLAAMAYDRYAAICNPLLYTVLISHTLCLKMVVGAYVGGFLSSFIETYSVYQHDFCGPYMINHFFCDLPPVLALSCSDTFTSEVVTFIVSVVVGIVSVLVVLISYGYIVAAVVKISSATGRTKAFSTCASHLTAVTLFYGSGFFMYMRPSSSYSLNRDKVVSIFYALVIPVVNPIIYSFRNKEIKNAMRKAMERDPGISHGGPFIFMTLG
How it was run: as §1

OR5AK2 (Homo sapiens) = molecular target: T14, OR5AK2 (Homo sapiens) (UniProt Q8NH90)
T14 sequence (whole entry): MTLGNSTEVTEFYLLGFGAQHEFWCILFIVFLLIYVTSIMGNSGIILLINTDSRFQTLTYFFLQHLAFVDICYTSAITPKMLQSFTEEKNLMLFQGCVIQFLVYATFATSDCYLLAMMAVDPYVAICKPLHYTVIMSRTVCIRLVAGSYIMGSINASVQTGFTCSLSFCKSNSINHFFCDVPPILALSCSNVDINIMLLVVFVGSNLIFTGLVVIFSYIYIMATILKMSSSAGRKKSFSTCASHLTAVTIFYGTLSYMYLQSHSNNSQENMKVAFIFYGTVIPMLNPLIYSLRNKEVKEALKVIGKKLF
How it was run: as §1

OR5AN1 (Homo sapiens) = molecular target: T15, OR5AN1 (Homo sapiens) (UniProt Q8NGI8)
T15 sequence (whole entry): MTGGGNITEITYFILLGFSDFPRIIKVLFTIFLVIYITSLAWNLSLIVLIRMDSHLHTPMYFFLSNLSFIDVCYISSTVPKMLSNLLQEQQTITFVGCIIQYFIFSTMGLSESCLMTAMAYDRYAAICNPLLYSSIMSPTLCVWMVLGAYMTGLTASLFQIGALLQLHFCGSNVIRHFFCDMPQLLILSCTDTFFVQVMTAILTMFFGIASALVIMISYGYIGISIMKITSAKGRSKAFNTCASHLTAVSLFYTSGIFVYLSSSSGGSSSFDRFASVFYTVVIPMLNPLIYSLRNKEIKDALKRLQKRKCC
How it was run: as §1

OR5AP2 (Homo sapiens) = molecular target: T16, OR5AP2 (Homo sapiens) (UniProt Q8NGF4)
T16 sequence (whole entry): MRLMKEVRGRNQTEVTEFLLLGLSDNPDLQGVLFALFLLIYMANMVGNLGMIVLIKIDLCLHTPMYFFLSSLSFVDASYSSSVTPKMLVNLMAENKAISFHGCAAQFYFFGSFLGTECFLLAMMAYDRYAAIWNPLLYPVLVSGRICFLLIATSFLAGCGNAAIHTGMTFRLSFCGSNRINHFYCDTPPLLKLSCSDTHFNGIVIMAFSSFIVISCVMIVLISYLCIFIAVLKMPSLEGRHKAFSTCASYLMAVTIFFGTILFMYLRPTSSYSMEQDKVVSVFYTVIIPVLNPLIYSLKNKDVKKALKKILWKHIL
How it was run: as §1

Compound | odorant receptor agonist call (OR5AC2 (Homo sapiens)) | odorant receptor agonist call (OR52N4 (Homo sapiens)) | odorant receptor agonist call (OR52N5 (Homo sapiens)) | odorant receptor agonist call (OR52R1 (Homo sapiens)) | odorant receptor agonist call (OR52W1 (Homo sapiens)) | odorant receptor agonist call (OR56A1 (Homo sapiens)) | odorant receptor agonist call (OR56A3 (Homo sapiens)) | odorant receptor agonist call (OR56A4 (Homo sapiens)) | odorant receptor agonist call (OR56A5 (Homo sapiens)) | odorant receptor agonist call (OR56B1 (Homo sapiens)) | odorant receptor agonist call (OR56B4 (Homo sapiens)) | odorant receptor agonist call (OR5A1 (Homo sapiens)) | odorant receptor agonist call (OR5A2 (Homo sapiens)) | odorant receptor agonist call (OR5AK2 (Homo sapiens)) | odorant receptor agonist call (OR5AN1 (Homo sapiens)) | odorant receptor agonist call (OR5AP2 (Homo sapiens))
CC(C)=CCCC(C)CC=O (centres undefined) | inactive |  |  |  |  |  |  |  |  |  |  |  |  |  |  | 
OCc1ccccc1 | inactive |  |  |  |  |  |  |  |  |  |  |  |  |  |  | 
CCCCC(S)C(C)CO (centres undefined) | inactive | inactive | active | inactive | inactive | inactive | inactive | inactive | inactive | inactive | active | inactive | inactive | inactive | inactive | inactive
CC(CO)CS (centres undefined) | inactive | inactive | inactive | inactive | inactive | inactive | inactive | inactive | inactive | inactive | inactive | inactive | inactive | inactive | inactive | inactive

Reference: the M2OR odorant receptor database
